Assay results: ChEMBL document CHEMBL2331427, “Synthesis and biological evaluation of thieno [2',3':4,5]pyrimido[1,2-b][1,2,4]triazines and thieno[2,3-d][1,2,4]triazolo[1,5-a]pyrimidines as anti-inflammatory and analgesic agents” (Eur J Med Chem, 2013)

Experiments:
Rattus norvegicus [1] = test: Antiinflammatory activity in albino rat assessed as inhibition of formalin-induced paw edema at 20 mg/kg, po administered 1 hr prior to formalin challenge measured after 2 hrs by plethysmometric analysis relative to control; type: functional
How it was run: (§1)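 Male albino rats, 180-200 g, five per group. Test compounds given orally at 20 mg/kg; diclofenac Na reference at 20 mg/kg po. After 1 h, 2% formalin (0.1 ml) injected subplantar into left hind paw under light ether anaesthesia. Paw volume read by water plethysmometer at 0, 1, 2 and 4 h. % inhibition of edema increase (Vt−Vo) calculated versus control; mean ± S.E.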

Rattus norvegicus [2] = test: Antiinflammatory activity in albino rat assessed as inhibition of formalin-induced paw edema at 20 mg/kg, po administered 1 hr prior to formalin challenge measured after 1 hr by plethysmometric analysis relative to control; type: functional; how it was run: as §1
Rattus norvegicus [3] = test: Antiinflammatory activity in albino rat assessed as inhibition of formalin-induced paw edema at 20 mg/kg, po qd administered 7 days measured on day 1 post formalin challenge by plethysmometric analysis relative to control; type: functional
How it was run: (§2)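 Sub-acute model in rats. Compounds given orally at 20 mg/kg daily for 7 consecutive days. 2% formalin (0.1 ml) injected subplantar into left hind paw under light ether anaesthesia 1 h after the day-1 dose, with a second injection on day 3. Paw volume measured plethysmographically on days 1 and 8. Inhibition calculated versus control.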

Rattus norvegicus [4] = test: Antiinflammatory activity in albino rat assessed as inhibition of formalin-induced paw edema at 20 mg/kg, po qd administered 7 days measured on day 8 post formalin challenge by plethysmometric analysis relative to control; type: functional; how it was run: as §2
Rattus norvegicus [5] = test: Analgesic activity in albino rat assessed as increase in tail withdrawal latency at 20 mg/kg, po after 4 hrs relative to control; type: functional
How it was run: (§3)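 Male albino rats, 120-150 g, five per group, free access to food and water. Compounds given orally at 20 mg/kg; control group kept, diclofenac Na reference at 20 mg/kg po. Tail withdrawal after immersion in 55 °C water. Reaction time read at 1, 2 and 4 h. Reported as mean ± S.E. and as % increase over basal values. ANOVA with Student-Newman-Keuls, P < 0.05.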

Rattus norvegicus [6] = test: Analgesic activity in albino rat assessed as increase in tail withdrawal latency at 20 mg/kg, po after 2 hrs relative to control; type: functional; how it was run: as §3
Rattus norvegicus [7] = test: Antiinflammatory activity in albino rat assessed as inhibition of formalin-induced paw edema at 20 mg/kg, po administered 1 hr prior to formalin challenge measured after 4 hrs by plethysmometric analysis relative to control; type: functional; how it was run: as §1
Rattus norvegicus [8] = test: Analgesic activity in albino rat assessed as increase in tail withdrawal latency at 20 mg/kg, po after 1 hr relative to control; type: functional; how it was run: as §3
[9] = Acute toxicity in po dosed rat assessed as mortality after 24 hrs; type: organism-based; conditions: in vivo, read-out: ALD50
How it was run: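 Male rats, 180-200 g, groups of five, fasted 24 h before dosing. Compounds given orally at graded doses of 0.1-0.3 g/kg body weight. Mortality at each dose level recorded after 24 h to estimate approximate acute lethal dose (ALD50).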

Rattus norvegicus [10] = test: Antiinflammatory activity in po dosed albino rat assessed as inhibition of formalin-induced paw edema administered 1 hr prior to formalin challenge measured after 2 hrs by plethysmometric analysis; type: functional
How it was run: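 Male albino rats, 180-200 g, groups of five, dosed orally at 5, 10, 20, 40 and 50 mg/kg. After 1 h, 2% formalin (0.1 ml) injected subplantar into left hind paw. Paw edema inhibition measured plethysmometrically 2 h after formalin injection. ED50 derived from these doses.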

Rattus norvegicus [11] = test: Ulcerogenic activity in albino rat assessed as appearance of hyperemia at 300 mg/kg, po bid administered for 3 days measured after 6 hrs post last dose relative to control; type: toxicity, organism-based; design: dose 300 mg/kg, route oral; conditions: in vivo
How it was run: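 Rats received 300 mg/kg per day orally as two equal doses at 0 and 12 h for three successive days, with water ad libitum. Controls received 1% gum acacia orally. Animals were killed with diethyl ether 6 h after the last dose. Stomachs were removed and inspected grossly for hyperemia and ulceration. Diclofenac Na served as reference.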

SMILES	inhibition in vivo at 20 mg/kg (Rattus norvegicus [1]) [%]	inhibition in vivo at 20 mg/kg (Rattus norvegicus [2]) [%]	inhibition in vivo at 20 mg/kg (Rattus norvegicus [3]) [%]	inhibition in vivo at 20 mg/kg (Rattus norvegicus [4]) [%]	Activity (Rattus norvegicus [5]) [%]	Activity (Rattus norvegicus [6]) [%]	inhibition in vivo at 20 mg/kg (Rattus norvegicus [7]) [%]	Activity (Rattus norvegicus [8]) [%]	LD50 at 24 h [9] [mg/kg]	ED50 (Rattus norvegicus [10]) [mg/kg]	Activity (Rattus norvegicus [11])
Cc1sc2nc3ncc(-c4ccc(Br)cc4)nn3c(=O)c2c1C	5	13	33	25	28	24	27	13	–	–	–
Cc1sc2nc3[nH]c(Nc4ccc(Cl)cc4)nn3c(=O)c2c1C	6	9	36	24	54	40	11	26	–	–	–
Cc1ccc(-c2cnc3nc4sc(C)c(C)c4c(=O)n3n2)cc1	28	21	25	22	29	25	27	13	–	–	–
Cc1nn2c(=O)c3c(C)c(C)sc3nc2[nH]1	43	38	44	31	54	40	52	30	> 300	23.4	Non-toxic
Cc1sc2nc3[nH]c(=S)[nH]n3c(=O)c2c1C	43	42	47	40	39	35	27	27	> 300	27.5	20%
Cc1sc2nc3[nH]c(CC#N)nn3c(=O)c2c1C	25	42	47	38	64	53	36	41	> 300	29	20%
Cc1sc2nc3[nH]c(Nc4ccccc4)nn3c(=O)c2c1C	12	9	36	20	26	17	25	5	–	–	–
Cc1ccc(Nc2nn3c(=O)c4c(C)c(C)sc4nc3[nH]2)cc1	5	21	33	24	44	31	18	23	–	–	–
CCOC(=O)Cc1nn2c(=O)c3c(C)c(C)sc3nc2[nH]1	53	47	47	40	62	47	56	19	> 300	28.1	20%
Cc1sc2nc3[nH]c(CC(=O)Nc4ccccc4)nn3c(=O)c2c1C	37	42	50	37	51	36	40	21	> 300	26.1	20%
Cc1sc2nc3[nH]c(CC(=O)Nc4ccc(Cl)cc4)nn3c(=O)c2c1C	28	33	36	38	40	32	29	28	–	–	–
COc1ccc(NC(=O)Cc2nn3c(=O)c4c(C)c(C)sc4nc3[nH]2)cc1	40	47	41	38	42	35	43	14	> 300	18.4	Non-toxic
Cc1sc2nc3ncc(-c4ccccc4)nn3c(=O)c2c1C	28	14	38	38	50	34	34	17	–	–	–
Cc1sc2nc3ncc(-c4ccc(Cl)cc4)nn3c(=O)c2c1C	12	14	36	18	23	11	20	6	–	–	–
O=C([O-])Cc1ccccc1Nc1c(Cl)cccc1Cl.[Na+] [DICLOFENAC SODIUM]	–	38	44	40	56	–	52	30	–	25.1	20%
